Results on three compounds are retold here after ChEMBL document CHEMBL4402547, “Synthesis and Pharmacological Characterization of Conformationally Restricted Retigabine Analogues as Novel Neuronal Kv7 Channel Activators” (J Med Chem, 2020).

The target in data set [1] is Potassium voltage-gated channel subfamily KQT member 2 (Homo sapiens, UniProt O43526). The data set can be described thus: Activation of human Kv7.2 expressed in CHO cells assessed as increase in current amplitude at 10 uM measured at holding potential of 0 mV by whole cell patch clamp electrophysiology assay relative to control. The class given is cell-based. A digest of the protocol: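 Transiently transfected CHO cells expressing human Kv7.2, whole-cell patch clamp at 20–22°C in HEPES-buffered saline pH 7.4. Cells held at −80 mV and ramped −80 to +20 mV over 3 s, before and during 10 μM drug. Ramp current at 0 mV taken as drug/control ratio; mean ± SEM of ≥3 cells, ≥2 transfections.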
Chain of Potassium voltage-gated channel subfamily KQT member 2 (O43526 whole entry): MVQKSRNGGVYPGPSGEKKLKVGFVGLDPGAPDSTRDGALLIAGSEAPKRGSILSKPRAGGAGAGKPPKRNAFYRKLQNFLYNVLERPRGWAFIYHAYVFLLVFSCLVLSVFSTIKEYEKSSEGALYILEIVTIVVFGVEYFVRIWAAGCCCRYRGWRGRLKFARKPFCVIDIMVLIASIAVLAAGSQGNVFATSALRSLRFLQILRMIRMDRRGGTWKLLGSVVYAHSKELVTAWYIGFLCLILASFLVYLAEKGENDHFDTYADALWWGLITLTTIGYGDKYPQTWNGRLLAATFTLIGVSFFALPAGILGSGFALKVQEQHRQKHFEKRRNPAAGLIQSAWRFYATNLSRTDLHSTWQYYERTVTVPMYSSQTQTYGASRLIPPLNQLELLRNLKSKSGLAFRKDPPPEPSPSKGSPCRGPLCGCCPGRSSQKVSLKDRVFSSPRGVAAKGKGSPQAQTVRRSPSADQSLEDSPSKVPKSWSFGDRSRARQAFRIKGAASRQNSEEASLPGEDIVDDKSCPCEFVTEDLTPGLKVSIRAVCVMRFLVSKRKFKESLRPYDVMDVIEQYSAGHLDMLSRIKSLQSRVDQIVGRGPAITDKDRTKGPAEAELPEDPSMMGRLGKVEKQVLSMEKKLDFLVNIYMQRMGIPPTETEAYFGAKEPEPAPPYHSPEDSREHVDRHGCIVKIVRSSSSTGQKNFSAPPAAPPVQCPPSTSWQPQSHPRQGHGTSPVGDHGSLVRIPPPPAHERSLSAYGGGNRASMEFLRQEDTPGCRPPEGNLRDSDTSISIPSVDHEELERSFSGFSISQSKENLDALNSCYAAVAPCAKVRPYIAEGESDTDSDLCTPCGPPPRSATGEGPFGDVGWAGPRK

Data set [2] can be described thus: Hydrophobicity of compound assessed as self aggregating property by measuring decrease in ratio between fluorescence intensity peaks at 372 nm to 383 nm at 0.7 to 100 uM by pyrene based fluorescence spectroscopic method. The class given is physicochemical. A digest of the protocol:
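DMSO stocks diluted in 0.9% NaCl to 0.7–100 μM, residual DMSO <0.1%. Pyrene used as probe, excited at 334 nm; emission recorded 200–700 nm, ten scans summed, at 25°C. Ratio of peak I (372 nm) to peak III (383 nm) intensity plotted against concentration.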

Data set [3] deals with Voltage-gated potassium channel, KQT; KCNQ2(Kv7.2)/KCNQ3(Kv7.3) (Homo sapiens) (UniProt O43526+O43525). Kind of data set: Activation of human Kv7.2/Kv7.3 expressed in CHO cells assessed as delta V at 10 uM by whole cell patch clamp electrophysiology assay. The class given is cell-based. A general note: In patch-clamp work, channel activity is measured electrically.
Data set [4] concerns the target T1, Potassium voltage-gated channel subfamily KQT member 4 (Homo sapiens, UniProt P56696).
T1 sequence (P56696 whole entry): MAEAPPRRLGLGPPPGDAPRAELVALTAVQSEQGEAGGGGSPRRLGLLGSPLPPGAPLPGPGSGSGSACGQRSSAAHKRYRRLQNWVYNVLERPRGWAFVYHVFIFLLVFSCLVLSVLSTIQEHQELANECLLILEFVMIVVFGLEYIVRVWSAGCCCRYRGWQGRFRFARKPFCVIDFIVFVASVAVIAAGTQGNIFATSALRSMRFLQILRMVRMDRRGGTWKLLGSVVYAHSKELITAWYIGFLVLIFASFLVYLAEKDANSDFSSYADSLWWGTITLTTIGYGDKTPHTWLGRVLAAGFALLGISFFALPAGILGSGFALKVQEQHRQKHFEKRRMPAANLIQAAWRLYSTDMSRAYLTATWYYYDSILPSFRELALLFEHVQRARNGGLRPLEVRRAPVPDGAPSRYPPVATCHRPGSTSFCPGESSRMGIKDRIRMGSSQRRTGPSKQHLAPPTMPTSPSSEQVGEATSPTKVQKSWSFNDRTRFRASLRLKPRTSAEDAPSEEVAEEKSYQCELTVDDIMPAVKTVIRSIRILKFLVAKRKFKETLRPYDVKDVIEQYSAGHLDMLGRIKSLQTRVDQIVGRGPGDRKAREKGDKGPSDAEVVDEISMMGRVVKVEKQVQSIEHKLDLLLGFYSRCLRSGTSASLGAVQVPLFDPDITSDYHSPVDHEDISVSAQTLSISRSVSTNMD
The data set can be described thus: Activation of human Kv7.4 expressed in CHO cells assessed as delta V at 10 uM by whole cell patch clamp electrophysiology assay. The class given is cell-based.

Data set [5] has as its target Potassium voltage-gated channel subfamily KQT member 5 (Homo sapiens, UniProt Q9NR82). Kind of data set: Activation of human Kv7.5 expressed in CHO cells assessed as increase in channel current amplitude by whole cell patch clamp electrophysiology assay. The class given is cell-based.
A short description of data set [6]: Photostability of compound in pH 7.4 buffer assessed as compound degradation at 100 ug/ml incubated for 6 hrs under natural solar light-irradiation by HPLC analysis relative to control. In short, it runs like this:
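DMSO solutions diluted in pH 7.4 buffer, held in 1 cm quartz cells and exposed to natural daylight. Light-shielded controls kept at 37°C in foil. Aliquots drawn at set intervals and parent compound loss measured by UHPLC: C18 column, 0.1% TFA water/acetonitrile gradient, 45°C, detection at 254 nm.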

In data set [7] the target is CYP450 (phase 1 metabolism) (Homo sapiens, UniProt P04798+P05177+P05181+P08684+P10632+P10635+P11509+P11712+P13584+P20813+P20815+P20853+P24462+P24903+P33260+P33261+P51589+P78329+P98187+Q02928+Q08477+Q16678+Q16696+Q5TCH4+Q6VVX0+Q7Z449+Q8TAV3+Q96SQ9+Q9HB55). The data set can be described thus: Drug metabolism in human liver S9 fractions assessed as CYP450-mediated phase 1 metabolism at 1 mM preincubated for 5 mins followed by NADPH addition and measured after 60 mins by RP-UHPLC-DAD analysis relative to control. The conditions noted are these: read-out: Drug metabolism. The class given is ADME, subcellular. In short, it runs like this: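 Drug (1 mM stock, 2 μL) incubated with pooled human liver S9 fraction in 100 mM phosphate buffer pH 7.4. After 5 min preincubation, NADPH added and mixture kept 60 min at 37°C. Stopped with ice-cold methanol, centrifuged, supernatant analysed by RP-UHPLC-DAD. % turnover = 100 − (60 min/0 min concentration × 100). Controls: no-NADPH, and testosterone, 7-hydroxycoumarin, p-aminobenzoic acid.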

Calls of active or inactive are those of the source. The rule behind the calls is not given here.

Chain of Potassium voltage-gated channel subfamily KQT member 5 (Q9NR82 whole entry): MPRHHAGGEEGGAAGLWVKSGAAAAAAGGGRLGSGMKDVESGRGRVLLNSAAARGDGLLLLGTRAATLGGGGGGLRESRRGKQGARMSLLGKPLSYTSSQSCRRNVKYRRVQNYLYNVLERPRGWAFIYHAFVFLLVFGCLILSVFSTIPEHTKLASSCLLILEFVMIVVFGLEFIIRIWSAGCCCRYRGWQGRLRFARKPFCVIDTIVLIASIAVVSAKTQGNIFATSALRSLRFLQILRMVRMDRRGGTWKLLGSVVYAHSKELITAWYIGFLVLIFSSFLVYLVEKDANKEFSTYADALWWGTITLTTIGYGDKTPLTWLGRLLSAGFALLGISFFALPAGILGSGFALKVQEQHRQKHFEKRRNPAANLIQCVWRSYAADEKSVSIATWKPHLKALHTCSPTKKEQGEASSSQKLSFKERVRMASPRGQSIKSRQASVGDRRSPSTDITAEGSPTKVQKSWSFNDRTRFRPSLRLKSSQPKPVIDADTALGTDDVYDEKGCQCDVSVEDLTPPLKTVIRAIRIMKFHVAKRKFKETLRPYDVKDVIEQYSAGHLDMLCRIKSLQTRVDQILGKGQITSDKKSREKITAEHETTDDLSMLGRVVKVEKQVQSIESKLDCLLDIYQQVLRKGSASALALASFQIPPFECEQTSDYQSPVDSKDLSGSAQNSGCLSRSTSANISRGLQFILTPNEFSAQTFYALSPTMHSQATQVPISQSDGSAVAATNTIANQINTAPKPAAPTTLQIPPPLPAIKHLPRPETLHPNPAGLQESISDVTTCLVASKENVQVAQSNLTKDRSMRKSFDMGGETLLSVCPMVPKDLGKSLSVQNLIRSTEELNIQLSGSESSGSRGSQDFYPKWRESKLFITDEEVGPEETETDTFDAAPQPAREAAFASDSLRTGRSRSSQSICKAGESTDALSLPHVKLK

In the case of `CCCCCCC(=O)Nc1ccc2c(ccn2Cc2ccc(C(F)(F)F)cc2)c1`, the result in data set [1] was Active. Moreover, the values for the Activity result in data set [2], in data set [3] and in data set [4] were “Active”, -25.4 mV and -32.85 mV, respectively. Further, in data set [5], the EC50 (usually the concentration giving half of the maximal effect) was determined as 1070 nM. Besides, the Drug degradation in data set [6] was 9.15%. Moreover, in data set [7], the metabolised at 1 h, 1000 µM was 48.7%.

With `CCOC(=O)Nc1ccc(NCc2ccc(F)cc2)cc1N` [EZOGABINE], in data set [1], the Ratio was found to be 2. The figures for the Activity result in data set [2], in data set [3] and in data set [4] were “Not Active”, -26.8 mV and -15.19 mV, respectively. Moreover, the EC50 in data set [5] came to 800 nM. Besides, the Drug degradation in data set [6] was 43.5 to 47.3%. In data set [7], the metabolised at 1 h, 1000 µM turned out to be 3.11%.

In the case of `CC(C)(C)CC(=O)Nc1ccc2c(ccn2Cc2ccc(C(F)(F)F)cc2)c1`, in data set [1], the outcome was Active. The Activity entry was “Active” in data set [2], -20 mV in data set [3] and -24.43 mV in data set [4]. In data set [5], the EC50 was 350 nM. Also, in data set [6], the Drug degradation was found to be 8.45%. Also, the metabolised at 1 h, 1000 µM in data set [7] was 17.3%.
